How the values were obtained:
NIH3T3 = experiment: Antiproliferative activity against mouse 3T3 cells expressing human CSF1R after 72 hrs by Celltiter assay; format: functional
Summary of the method: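 3T3 cells engineered with human full-length CSF-1R, seeded in phenol red-free DMEM with 0.05% BSA and incubated overnight. Treated with DMEM containing 80 ng/ml M-CSF plus insulin, transferrin and selenium at multiple compound concentrations. […] Growth read by MTS-type CellTiter 96 Aqueous One after 72 h.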

[1] = biological target: T1, Macrophage colony-stimulating factor 1 receptor (Homo sapiens, UniProt P07333); experiment: Inhibition of CSF1R
T1 sequence (P07333 whole entry): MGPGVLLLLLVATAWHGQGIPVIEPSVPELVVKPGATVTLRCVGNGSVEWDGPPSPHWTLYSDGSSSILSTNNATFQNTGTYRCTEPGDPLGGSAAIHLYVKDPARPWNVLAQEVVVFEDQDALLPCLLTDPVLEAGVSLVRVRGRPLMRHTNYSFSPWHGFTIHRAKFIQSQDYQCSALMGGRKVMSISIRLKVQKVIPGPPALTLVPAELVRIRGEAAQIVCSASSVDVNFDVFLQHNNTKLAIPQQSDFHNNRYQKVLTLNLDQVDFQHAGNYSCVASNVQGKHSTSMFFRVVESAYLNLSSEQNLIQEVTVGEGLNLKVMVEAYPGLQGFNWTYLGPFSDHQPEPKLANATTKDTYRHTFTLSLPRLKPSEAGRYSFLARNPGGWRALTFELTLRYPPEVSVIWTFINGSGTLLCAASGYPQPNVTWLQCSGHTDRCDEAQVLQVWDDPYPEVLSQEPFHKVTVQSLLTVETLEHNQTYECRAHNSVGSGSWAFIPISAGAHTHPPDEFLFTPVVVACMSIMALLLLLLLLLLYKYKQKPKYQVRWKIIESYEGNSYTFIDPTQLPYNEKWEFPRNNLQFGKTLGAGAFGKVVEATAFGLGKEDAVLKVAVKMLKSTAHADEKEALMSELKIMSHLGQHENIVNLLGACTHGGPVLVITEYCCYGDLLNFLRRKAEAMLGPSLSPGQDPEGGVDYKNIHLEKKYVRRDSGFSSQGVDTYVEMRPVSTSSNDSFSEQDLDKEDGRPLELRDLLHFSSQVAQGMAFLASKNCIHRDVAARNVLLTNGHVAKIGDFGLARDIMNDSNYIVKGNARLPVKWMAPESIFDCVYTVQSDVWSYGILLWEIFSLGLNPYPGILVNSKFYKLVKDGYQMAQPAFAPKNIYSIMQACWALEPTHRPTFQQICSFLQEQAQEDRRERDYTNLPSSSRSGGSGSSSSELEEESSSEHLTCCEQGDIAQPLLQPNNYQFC

[2] = Bioavailability in rat at 3 mg/kg, iv and 10 mg/kg, po; format: ADME, organism-based; settings: in vivo
[3] = Half life in rat at 3 mg/kg, iv and 10 mg/kg, po; format: ADME, organism-based; settings: in vivo
[4] = Volume of distribution at steady state in rat at 3 mg/kg, iv and 10 mg/kg, po; format: ADME, organism-based; settings: in vivo, read-out: Vdss
[5] = Clearance in rat at 3 mg/kg, iv and 10 mg/kg, po; format: ADME, organism-based; settings: in vivo
[6] = biological target: Mitogen-activated protein kinase 1 (Homo sapiens) (UniProt P28482); experiment: Inhibition of MAPK1 assessed as residual enzyme activity at 1 uM
[7] = biological target: Ephrin type-A receptor 2 (Homo sapiens) (UniProt P29317); experiment: Inhibition of EphA2 assessed as residual enzyme activity at 1 uM
Ephrin type-A receptor 2 (Homo sapiens), sequence (P29317 whole entry): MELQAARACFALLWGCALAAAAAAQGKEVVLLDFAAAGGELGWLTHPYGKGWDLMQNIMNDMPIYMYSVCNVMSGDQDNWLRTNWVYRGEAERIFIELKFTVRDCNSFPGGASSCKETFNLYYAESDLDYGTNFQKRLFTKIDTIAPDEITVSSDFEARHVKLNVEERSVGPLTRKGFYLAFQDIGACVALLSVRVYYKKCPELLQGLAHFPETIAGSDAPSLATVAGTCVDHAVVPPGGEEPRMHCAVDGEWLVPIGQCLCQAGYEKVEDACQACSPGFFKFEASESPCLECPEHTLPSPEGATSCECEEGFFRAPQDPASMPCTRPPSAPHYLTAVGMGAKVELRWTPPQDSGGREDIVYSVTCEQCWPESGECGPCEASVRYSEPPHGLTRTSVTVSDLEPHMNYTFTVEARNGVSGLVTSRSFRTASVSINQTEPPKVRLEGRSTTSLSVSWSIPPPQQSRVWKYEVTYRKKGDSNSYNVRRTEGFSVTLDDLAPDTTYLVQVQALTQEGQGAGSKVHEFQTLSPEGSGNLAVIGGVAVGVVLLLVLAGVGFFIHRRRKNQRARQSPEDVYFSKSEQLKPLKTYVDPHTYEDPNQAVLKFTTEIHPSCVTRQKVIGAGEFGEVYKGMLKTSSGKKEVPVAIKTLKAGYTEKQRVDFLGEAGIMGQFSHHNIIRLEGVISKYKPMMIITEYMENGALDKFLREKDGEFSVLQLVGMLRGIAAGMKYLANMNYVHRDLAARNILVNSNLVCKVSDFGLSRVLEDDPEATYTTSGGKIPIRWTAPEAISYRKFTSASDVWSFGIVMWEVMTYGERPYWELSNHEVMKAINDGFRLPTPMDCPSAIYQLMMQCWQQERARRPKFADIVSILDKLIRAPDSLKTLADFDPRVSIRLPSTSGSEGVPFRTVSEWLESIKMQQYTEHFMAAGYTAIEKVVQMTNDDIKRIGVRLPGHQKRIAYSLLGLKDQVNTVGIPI

[8] = biological target: Serine/threonine-protein kinase pim-1 (Homo sapiens) (UniProt P11309); experiment: Inhibition of Pim-1 assessed as residual enzyme activity at 1 uM
[9] = biological target: Tyrosine-protein kinase Fyn (Homo sapiens) (UniProt P06241); experiment: Inhibition of Fyn assessed as residual enzyme activity at 1 uM
[10] = biological target: Receptor-type tyrosine-protein kinase FLT3 (Homo sapiens) (UniProt P36888); experiment: Inhibition of Flt3 assessed as residual enzyme activity at 1 uM
[11] = biological target: Cyclin-dependent kinase 2 (Homo sapiens) (UniProt P24941); experiment: Inhibition of CDK2/cyclinA assessed as residual enzyme activity at 1 uM
[12] = biological target: T1, Macrophage colony-stimulating factor 1 receptor; experiment: Inhibition of CSF1R assessed as residual enzyme activity at 1 uM
[13] = biological target: Hepatocyte growth factor receptor (Homo sapiens) (UniProt P08581); experiment: Inhibition of Met assessed as residual enzyme activity at 1 uM
Mus musculus [14] = experiment: Inhibition of phosphorylated CSF1R level in 3T3/CSF1R mutant cells xenografted nude mouse at 50 mg/kg, po after 6 hrs by ELISA; format: functional
Summary of the method: (§1)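 3T3 cells expressing constitutively active human mutant full-length CSF-1R (301–969) were implanted subcutaneously at 5 × 10⁶ cells in female nude mice and grown to tumors >250 mm³. After dosing, tumors were assayed for pCSF-1R by ELISA, and plasma was sampled for drug levels.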

[15] = biological target: Glycogen synthase kinase-3 beta (Homo sapiens) (UniProt P49841); experiment: Inhibition of GSK3-beta assessed as residual enzyme activity at 1 uM
[16] = biological target: Fibroblast growth factor receptor 1 (Homo sapiens) (UniProt P11362); experiment: Inhibition of FGFR1 assessed as residual enzyme activity at 1 uM
[17] = biological target: Epidermal growth factor receptor (Homo sapiens) (UniProt P00533); experiment: Inhibition of EGFR assessed as residual enzyme activity at 1 uM
[18] = biological target: Angiopoietin-1 receptor (Homo sapiens) (UniProt Q02763); experiment: Inhibition of Tie2 assessed as residual enzyme activity at 1 uM
[19] = biological target: Vascular endothelial growth factor receptor 2 (Homo sapiens) (UniProt P35968); experiment: Inhibition of KDR assessed as residual enzyme activity at 1 uM
[20] = biological target: Tyrosine-protein kinase JAK2 (Homo sapiens) (UniProt O60674); experiment: Inhibition of JAK2 assessed as residual enzyme activity at 1 uM
Tyrosine-protein kinase JAK2 (Homo sapiens), sequence (O60674 whole entry): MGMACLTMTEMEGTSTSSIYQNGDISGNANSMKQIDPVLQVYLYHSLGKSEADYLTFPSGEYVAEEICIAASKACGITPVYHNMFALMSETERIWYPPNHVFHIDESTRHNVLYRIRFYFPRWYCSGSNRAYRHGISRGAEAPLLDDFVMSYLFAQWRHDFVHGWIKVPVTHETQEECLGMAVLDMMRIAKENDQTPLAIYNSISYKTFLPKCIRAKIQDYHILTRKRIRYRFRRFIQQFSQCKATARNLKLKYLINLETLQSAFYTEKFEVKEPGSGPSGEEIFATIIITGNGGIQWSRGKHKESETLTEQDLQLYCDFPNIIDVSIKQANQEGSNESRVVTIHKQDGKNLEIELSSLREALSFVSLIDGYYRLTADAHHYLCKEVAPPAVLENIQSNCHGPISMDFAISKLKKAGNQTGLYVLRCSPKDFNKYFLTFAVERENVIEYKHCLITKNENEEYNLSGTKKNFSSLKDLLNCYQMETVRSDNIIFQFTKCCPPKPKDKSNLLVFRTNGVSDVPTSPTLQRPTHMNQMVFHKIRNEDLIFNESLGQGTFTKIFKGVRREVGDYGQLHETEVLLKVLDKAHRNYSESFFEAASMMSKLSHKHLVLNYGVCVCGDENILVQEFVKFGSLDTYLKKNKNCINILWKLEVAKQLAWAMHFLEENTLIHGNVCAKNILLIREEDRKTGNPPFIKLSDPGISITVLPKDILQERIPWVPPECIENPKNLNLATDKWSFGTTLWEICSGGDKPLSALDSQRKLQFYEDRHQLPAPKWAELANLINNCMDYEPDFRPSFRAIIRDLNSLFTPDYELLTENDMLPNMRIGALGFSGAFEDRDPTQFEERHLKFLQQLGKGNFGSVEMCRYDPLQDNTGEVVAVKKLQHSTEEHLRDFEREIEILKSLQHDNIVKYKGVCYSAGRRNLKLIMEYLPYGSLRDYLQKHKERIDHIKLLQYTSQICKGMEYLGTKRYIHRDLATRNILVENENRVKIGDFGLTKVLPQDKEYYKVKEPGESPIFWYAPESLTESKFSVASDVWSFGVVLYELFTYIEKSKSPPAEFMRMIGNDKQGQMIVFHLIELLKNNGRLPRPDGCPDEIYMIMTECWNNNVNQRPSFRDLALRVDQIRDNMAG

[21] = biological target: Insulin-like growth factor 1 receptor (Homo sapiens) (UniProt P08069); experiment: Inhibition of IGF1-R assessed as residual enzyme activity at 1 uM
[22] = biological target: Tyrosine-protein kinase HCK (Homo sapiens) (UniProt P08631); experiment: Inhibition of Hck assessed as residual enzyme activity at 1 uM
Tyrosine-protein kinase HCK (Homo sapiens), sequence (P08631 2-526 limits assumed): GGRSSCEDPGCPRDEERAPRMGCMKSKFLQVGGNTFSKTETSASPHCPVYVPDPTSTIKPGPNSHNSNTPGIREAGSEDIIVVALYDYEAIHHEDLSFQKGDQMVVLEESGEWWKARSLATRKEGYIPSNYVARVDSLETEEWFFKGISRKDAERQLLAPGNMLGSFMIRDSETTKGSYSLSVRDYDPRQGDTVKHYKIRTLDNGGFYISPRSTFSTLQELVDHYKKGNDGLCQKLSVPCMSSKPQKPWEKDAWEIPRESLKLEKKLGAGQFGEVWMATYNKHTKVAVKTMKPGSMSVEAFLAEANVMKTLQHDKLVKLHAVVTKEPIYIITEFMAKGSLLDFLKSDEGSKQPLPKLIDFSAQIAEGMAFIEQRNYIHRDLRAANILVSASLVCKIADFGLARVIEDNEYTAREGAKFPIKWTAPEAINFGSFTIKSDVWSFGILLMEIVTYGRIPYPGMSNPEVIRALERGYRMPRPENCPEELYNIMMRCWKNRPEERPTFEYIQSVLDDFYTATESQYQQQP

Mus musculus [23] = experiment: Inhibition of phosphorylated CSF1R level in 3T3/CSF1R mutant cells xenografted nude mouse at 50 mg/kg, po after 2 hrs by ELISA; format: functional; summary of the method: as §1
[24] = biological target: Mast/stem cell growth factor receptor Kit (Homo sapiens) (UniProt P10721); experiment: Inhibition of cKit assessed as residual enzyme activity at 1 uM
[25] = biological target: RAF proto-oncogene serine/threonine-protein kinase (Homo sapiens) (UniProt P04049); experiment: Inhibition of cRaf assessed as residual enzyme activity at 1 uM
RAF proto-oncogene serine/threonine-protein kinase (Homo sapiens), sequence (P04049 whole entry): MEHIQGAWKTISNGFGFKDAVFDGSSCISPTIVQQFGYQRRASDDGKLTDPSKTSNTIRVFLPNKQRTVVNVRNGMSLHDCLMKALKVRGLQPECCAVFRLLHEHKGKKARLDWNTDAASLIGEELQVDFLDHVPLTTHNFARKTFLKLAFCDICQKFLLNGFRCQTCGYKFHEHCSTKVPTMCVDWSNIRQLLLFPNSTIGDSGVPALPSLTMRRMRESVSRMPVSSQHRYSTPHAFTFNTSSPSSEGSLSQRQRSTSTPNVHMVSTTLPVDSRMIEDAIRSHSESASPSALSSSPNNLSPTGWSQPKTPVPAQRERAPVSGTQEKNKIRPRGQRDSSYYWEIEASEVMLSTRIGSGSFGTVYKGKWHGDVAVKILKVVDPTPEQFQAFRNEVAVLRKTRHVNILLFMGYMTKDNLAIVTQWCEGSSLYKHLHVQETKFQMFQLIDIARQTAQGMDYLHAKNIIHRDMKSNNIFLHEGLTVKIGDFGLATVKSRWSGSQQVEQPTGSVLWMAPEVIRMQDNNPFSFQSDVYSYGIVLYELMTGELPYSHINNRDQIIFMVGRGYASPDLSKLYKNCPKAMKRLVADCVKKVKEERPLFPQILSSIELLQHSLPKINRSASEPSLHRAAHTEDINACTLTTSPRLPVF

[26] = biological target: Inhibitor of nuclear factor kappa-B kinase subunit beta (Homo sapiens) (UniProt O14920); experiment: Inhibition of IKK-beta assessed as residual enzyme activity at 1 uM
Inhibitor of nuclear factor kappa-B kinase subunit beta (Homo sapiens), sequence (O14920 whole entry): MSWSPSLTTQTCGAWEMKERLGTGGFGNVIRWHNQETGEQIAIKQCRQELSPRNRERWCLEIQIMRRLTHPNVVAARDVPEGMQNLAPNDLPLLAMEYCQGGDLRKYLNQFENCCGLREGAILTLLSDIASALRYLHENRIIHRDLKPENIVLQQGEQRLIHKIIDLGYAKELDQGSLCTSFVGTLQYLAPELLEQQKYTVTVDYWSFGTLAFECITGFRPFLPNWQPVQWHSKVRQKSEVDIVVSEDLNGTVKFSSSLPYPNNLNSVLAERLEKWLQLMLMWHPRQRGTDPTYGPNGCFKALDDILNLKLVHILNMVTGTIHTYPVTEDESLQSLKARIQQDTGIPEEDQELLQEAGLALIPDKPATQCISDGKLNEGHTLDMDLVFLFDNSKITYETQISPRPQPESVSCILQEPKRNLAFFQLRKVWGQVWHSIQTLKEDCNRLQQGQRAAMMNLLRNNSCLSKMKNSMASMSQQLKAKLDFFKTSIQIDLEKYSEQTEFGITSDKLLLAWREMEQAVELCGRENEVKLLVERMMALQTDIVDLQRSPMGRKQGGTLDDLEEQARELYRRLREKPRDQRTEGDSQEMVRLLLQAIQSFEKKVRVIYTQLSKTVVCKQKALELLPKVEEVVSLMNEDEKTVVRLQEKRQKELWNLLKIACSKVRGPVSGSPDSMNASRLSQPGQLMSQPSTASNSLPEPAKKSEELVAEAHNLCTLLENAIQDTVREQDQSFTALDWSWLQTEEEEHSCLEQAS

[27] = biological target: Insulin receptor (Homo sapiens) (UniProt P06213); experiment: Inhibition of insulin receptor assessed as residual enzyme activity at 1 uM
[28] = biological target: Proto-oncogene tyrosine-protein kinase Src (Homo sapiens) (UniProt P12931); experiment: Inhibition of Src assessed as residual enzyme activity at 1 uM
[29] = biological target: Platelet-derived growth factor receptor beta (Homo sapiens) (UniProt P09619); experiment: Inhibition of PDGFRbeta assessed as residual enzyme activity at 1 uM

Q: What does the source list for `Cc1cc(C)cc(C(=O)Nc2ccc(C)c(C(=O)Nc3cnc(C)s3)c2)c1`?
A: Activity (NIH3T3): 0.1 µM; IC50 [1]: 4 nM

Q: Which results are given for `CN(C)c1cccc(C(=O)Nc2ccc(Cl)c(C(=O)Nc3cccnc3)c2)c1`?
A: Activity (NIH3T3): 0.77 µM; IC50 [1]: 16 nM

Q: With `O=C(Nc1ccc(Cl)c(C(=O)Nc2cncs2)c1)c1cccc(C(F)(F)F)c1` as the compound, how does the bioavailability [2] read?
A: Its bioavailability is 40%.

Q: And the Activity (NIH3T3)?
A: Its Activity is 0.27 µM.

Q: And the half-life [3]?
A: The half-life was 1.2 h.

Q: What about the IC50 [1] of the same compound?
A: The IC50 was 3 nM.

Q: And the Vd [4]?
A: Its Vd is 4.2 L/kg.

Q: What about the clearance [5] of the same compound?
A: Its clearance is 58 mL/min/kg.

Q: Which Activity [6] does the source give for `Cc1ncc(NC(=O)c2cc(NC(=O)c3cccc(C(F)(F)F)c3)ccc2Cl)s1` here?
A: Its Activity is 116%.

Q: And the bioavailability [2]?
A: Its bioavailability is 62%.

Q: And the Activity [7]?
A: Its Activity is 5%.

Q: What about the Activity [8] of the same compound?
A: The Activity was 116%.

Q: And the Activity [9]?
A: The Activity was 7%.

Q: What about the Activity [10] of the same compound?
A: Its Activity is 114%.

Q: And the Activity [11]?
A: Its Activity is 95%.

Q: What about the Activity [12] of the same compound?
A: The Activity was 1%.

Q: What about the Activity [13] of the same compound?
A: The Activity was 109%.

Q: And the inhibition in vivo at 50 mg/kg (Mus musculus [14])?
A: The inhibition in vivo at 50 mg/kg was 35%.

Q: And the Activity [15]?
A: Its Activity is 91%.

Q: What about the Activity [16] of the same compound?
A: Its Activity is 111%.

Q: And the Activity [17]?
A: Its Activity is 118%.

Q: What about the Activity [18] of the same compound?
A: The Activity was 111%.

Q: And the Activity [19]?
A: Its Activity is 10%.

Q: What about the Activity [20] of the same compound?
A: The Activity was 112%.

Q: And the Activity (NIH3T3)?
A: The Activity was 0.05 µM.

Q: And the Activity [21]?
A: The Activity was 107%.

Q: What about the half-life [3] of the same compound?
A: The half-life was 1.2 h.

Q: And the Activity [22]?
A: The Activity was 6%.

Q: What about the inhibition in vivo at 50 mg/kg (Mus musculus [23]) of the same compound?
A: Its inhibition in vivo at 50 mg/kg is 70%.

Q: What about the IC50 [1] of the same compound?
A: The IC50 was 7 nM.

Q: What about the Activity [24] of the same compound?
A: Its Activity is 57%.

Q: And the Activity [25]?
A: The Activity was 9%.

Q: What about the Activity [26] of the same compound?
A: The Activity was 112%.

Q: And the Activity [27]?
A: The Activity was 108%.

Q: What about the Vd [4] of the same compound?
A: The Vd was 1.1 L/kg.

Q: What about the Activity [28] of the same compound?
A: Its Activity is 10%.

Q: What about the Activity [29] of the same compound?
A: The Activity was 45%.

Q: What about the clearance [5] of the same compound?
A: The clearance was 13 mL/min/kg.

Q: Which bioavailability [2] does the source give for `O=C(Nc1ccc(Cl)c(C(=O)Nc2cccnc2)c1)c1cccc(Cl)c1` here?
A: The bioavailability was 33%.

Q: What about the Activity (NIH3T3) of the same compound?
A: Its Activity is 0.33 µM.

Q: What about the half-life [3] of the same compound?
A: Its half-life is 1.1 h.

Q: And the IC50 [1]?
A: Its IC50 is 10 nM.

Q: What about the Vd [4] of the same compound?
A: The Vd was 1.4 L/kg.

Q: And the clearance [5]?
A: Its clearance is 16 mL/min/kg.

Q: Which results are given for `COc1cccc(C(=O)Nc2ccc(Cl)c(C(=O)Nc3cccnc3)c2)c1`?
A: Activity (NIH3T3): 0.94 µM; IC50 [1]: 9 nM

Q: What does the source list for `O=C(Nc1ccc(Cl)c(C(=O)Nc2cnc(C3CC3)s2)c1)c1cccc(C(F)(F)F)c1`?
A: Activity (NIH3T3): 0.1 µM; IC50 [1]: 140 nM

Q: For `Cc1ncc(NC(=O)c2cc(NC(=O)c3cccc(Cl)c3)ccc2C)s1`, which Activity (NIH3T3) is on record?
A: Its Activity is 0.32 µM.

Q: And the IC50 [1]?
A: Its IC50 is 7 nM.

Q: For `Cc1ccc(C(=O)Nc2ccc(Cl)c(C(=O)Nc3cccnc3)c2)cc1C`, which Activity (NIH3T3) is on record?
A: Its Activity is 0.15 µM.

Q: What about the IC50 [1] of the same compound?
A: The IC50 was 5 nM.

Q: Which results are given for `Cc1ncc(NC(=O)c2cc(NC(=O)c3cc(F)cc(C(F)(F)F)c3)ccc2Cl)s1`?
A: bioavailability [2]: 31%; inhibition in vivo at 50 mg/kg (Mus musculus [14]): 100%; Activity (NIH3T3): 0.11 µM; half-life [3]: 7.3 h; inhibition in vivo at 50 mg/kg (Mus musculus [23]): 100%; IC50 [1]: 7 nM; Vd [4]: 1.4 L/kg; clearance [5]: 2 mL/min/kg

Q: Which bioavailability [2] does the source give for `O=C(Nc1ccc(Cl)c(C(=O)Nc2cccnc2)c1)c1cccc(C(F)(F)F)c1` here?
A: The bioavailability was 76%.

Q: What about the Activity (NIH3T3) of the same compound?
A: The Activity was 0.14 µM.

Q: What about the half-life [3] of the same compound?
A: The half-life was 1 h.

Q: And the IC50 [1]?
A: Its IC50 is 16 nM.

Q: And the Vd [4]?
A: The Vd was 1.5 L/kg.

Q: And the clearance [5]?
A: Its clearance is 20 mL/min/kg.

Q: Which Activity (NIH3T3) does the source give for `O=C(Nc1ccc(Cl)c(C(=O)Nc2cccnc2)c1)c1cccc(Br)c1` here?
A: The Activity was 0.26 µM.

Q: And the IC50 [1]?
A: Its IC50 is 14 nM.

Q: For `Cc1cc(C)cc(C(=O)Nc2ccc(Cl)c(C(=O)Nc3cncs3)c2)c1`, which Activity (NIH3T3) is on record?
A: The Activity was 0.11 µM.

Q: What about the IC50 [1] of the same compound?
A: The IC50 was 3 nM.

Q: With `Cc1ccc(NC(=O)c2cccc(C(F)(F)F)c2)cc1C(=O)Nc1ccccc1` as the compound, how does the Activity (NIH3T3) read?
A: The Activity was greater than 10 µM.

Q: And the IC50 [1]?
A: Its IC50 is greater than 50000 nM.

Q: Which Activity (NIH3T3) does the source give for `CCN(CC)CCNC(=O)c1c(C)[nH]c(/C=C2\C(=O)Nc3ccc(F)cc32)c1C.O=C(O)C[C@H](O)C(=O)O` [SUNITINIB MALATE] here?
A: Its Activity is 0.09 µM.

Q: With `Cc1ccc(NC(=O)c2cccc(C(F)(F)F)c2)cc1NC(=O)c1cccnc1` as the compound, how does the Activity (NIH3T3) read?
A: The Activity was 2.15 µM.

Q: And the IC50 [1]?
A: The IC50 was 11 nM.

— ChEMBL document CHEMBL1139407, “Pyridyl and thiazolyl bisamide CSF-1R inhibitors for the treatment of cancer” (Bioorg Med Chem Lett, 2008)
